From ChEMBL document CHEMBL1938337, “Discovery of novel, potent, and selective inhibitors of 3-phosphoinositide-dependent kinase (PDK1)” (J Med Chem, 2011) come the findings set out here.

The target of assay [1] is T1, 3-phosphoinositide-dependent protein kinase 1 (Homo sapiens, UniProt O15530).
T1 sequence (O15530 whole entry): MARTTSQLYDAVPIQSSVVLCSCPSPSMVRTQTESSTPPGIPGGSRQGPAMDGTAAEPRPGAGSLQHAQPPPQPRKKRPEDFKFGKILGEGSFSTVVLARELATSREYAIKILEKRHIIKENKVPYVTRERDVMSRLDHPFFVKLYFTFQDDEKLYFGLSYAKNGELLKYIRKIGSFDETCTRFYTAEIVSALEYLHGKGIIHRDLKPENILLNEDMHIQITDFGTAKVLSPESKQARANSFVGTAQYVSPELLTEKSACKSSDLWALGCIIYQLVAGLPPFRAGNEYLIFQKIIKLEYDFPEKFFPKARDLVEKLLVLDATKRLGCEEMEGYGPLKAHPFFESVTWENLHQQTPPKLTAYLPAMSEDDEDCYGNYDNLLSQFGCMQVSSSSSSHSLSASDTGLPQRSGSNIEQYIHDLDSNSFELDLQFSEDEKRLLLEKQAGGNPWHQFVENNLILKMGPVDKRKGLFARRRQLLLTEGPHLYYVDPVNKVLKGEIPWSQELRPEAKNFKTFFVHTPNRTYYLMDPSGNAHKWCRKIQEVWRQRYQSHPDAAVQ
Nature of the assay: Inhibition of PDK1-mediated AKT1 phosphorylation at T308 in human A549 cells after 2 hrs by ELISA. It counts as cell-based. A digest of the protocol: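 Cells seeded at 50,000 per well and left to adhere overnight. Inhibitor was added as a 3-fold serial dilution from 0.0169 nM to 10 μM for 2 h, then cells were lysed. Lysates were tested in a commercial pAKT-T308 sandwich ELISA per the kit protocol. IC50 from duplicates, each run repeated at least twice.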
For orientation: ELISA stands for enzyme-linked immunosorbent assay.

Another assay relates to NCI-H460. Briefly: Antiproliferative activity against human H460 cells after 72 hrs by resazurin reduction assay. It counts as functional, cell-based. The settings on record: NCI-H460, 72 h. Summed up: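 Cells seeded at 3,000 per well, left to adhere overnight, then given inhibitor as a 3-fold serial dilution from 0.0169 nM to 10 μM. After 72 h, 250 μg/mL resazurin was added, followed by 6 h more at 37 °C. Fluorescence was read at ex 560 / em 590 nm.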
Background: The colour change of resazurin is a common sign of viable cells or microbes.

Assay [2] has as its target Calcium/calmodulin-dependent protein kinase type II subunit alpha (Homo sapiens) (UniProt Q9UQM7). Briefly: Inhibition of CAMK2A at 1 uM.
For assay [3], the target named is Vascular endothelial growth factor receptor 2 (Homo sapiens) (UniProt P35968). Nature of the assay: Inhibition of KDR at 1 uM.
Assay [4] concerns the target T2, Serine/threonine-protein kinase Sgk1 (Homo sapiens) (UniProt O00141).
T2 sequence (whole entry): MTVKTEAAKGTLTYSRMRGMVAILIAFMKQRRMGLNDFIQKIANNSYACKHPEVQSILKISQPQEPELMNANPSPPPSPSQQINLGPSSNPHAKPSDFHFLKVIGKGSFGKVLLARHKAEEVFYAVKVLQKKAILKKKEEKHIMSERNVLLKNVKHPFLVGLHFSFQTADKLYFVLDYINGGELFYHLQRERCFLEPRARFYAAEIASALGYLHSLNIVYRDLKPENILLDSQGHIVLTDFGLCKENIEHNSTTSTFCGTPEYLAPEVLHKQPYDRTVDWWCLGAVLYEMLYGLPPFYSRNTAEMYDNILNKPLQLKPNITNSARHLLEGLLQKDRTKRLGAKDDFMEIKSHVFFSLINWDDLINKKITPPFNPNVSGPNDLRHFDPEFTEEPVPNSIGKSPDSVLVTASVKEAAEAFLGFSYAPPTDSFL
Nature of the assay: Inhibition of SGK at 1 uM.

Assay [5] has as its target Proto-oncogene tyrosine-protein kinase Src (Homo sapiens) (UniProt P12931). Briefly: Inhibition of SRC at 1 uM.
For assay [6], the target named is Tyrosine-protein kinase Lck (Homo sapiens) (UniProt P06239). Briefly: Inhibition of LCK at 1 uM.
For assay [7], the target named is T3, Tyrosine-protein kinase JAK3 (Homo sapiens) (UniProt P52333).
T3 sequence (whole entry): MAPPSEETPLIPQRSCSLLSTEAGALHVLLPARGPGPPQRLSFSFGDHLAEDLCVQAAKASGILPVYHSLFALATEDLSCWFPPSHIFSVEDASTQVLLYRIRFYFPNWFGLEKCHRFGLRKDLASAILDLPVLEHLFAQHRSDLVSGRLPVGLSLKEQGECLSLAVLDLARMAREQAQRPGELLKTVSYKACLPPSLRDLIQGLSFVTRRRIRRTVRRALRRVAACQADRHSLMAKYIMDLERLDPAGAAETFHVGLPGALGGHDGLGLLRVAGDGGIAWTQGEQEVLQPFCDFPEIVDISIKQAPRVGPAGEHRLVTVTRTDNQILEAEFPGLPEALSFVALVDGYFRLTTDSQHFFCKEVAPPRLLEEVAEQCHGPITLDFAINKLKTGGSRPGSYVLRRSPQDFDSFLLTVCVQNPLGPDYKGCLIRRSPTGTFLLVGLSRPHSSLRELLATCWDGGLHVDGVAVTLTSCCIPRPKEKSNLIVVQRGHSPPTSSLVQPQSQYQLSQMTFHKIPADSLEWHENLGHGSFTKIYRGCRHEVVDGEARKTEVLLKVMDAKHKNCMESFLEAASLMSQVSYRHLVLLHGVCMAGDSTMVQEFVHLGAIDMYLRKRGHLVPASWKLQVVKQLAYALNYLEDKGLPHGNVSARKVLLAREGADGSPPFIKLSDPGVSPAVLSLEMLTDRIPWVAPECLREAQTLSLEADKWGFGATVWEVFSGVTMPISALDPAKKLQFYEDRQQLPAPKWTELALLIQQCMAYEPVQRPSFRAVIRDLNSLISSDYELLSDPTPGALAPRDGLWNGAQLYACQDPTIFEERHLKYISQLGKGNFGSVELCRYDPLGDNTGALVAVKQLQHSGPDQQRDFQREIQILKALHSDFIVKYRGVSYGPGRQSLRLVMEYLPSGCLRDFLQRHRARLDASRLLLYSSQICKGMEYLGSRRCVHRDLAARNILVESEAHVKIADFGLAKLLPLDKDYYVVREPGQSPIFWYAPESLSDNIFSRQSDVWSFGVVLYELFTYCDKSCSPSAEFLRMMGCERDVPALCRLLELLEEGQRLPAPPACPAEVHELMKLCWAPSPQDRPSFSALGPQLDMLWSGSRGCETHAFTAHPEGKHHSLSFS
Nature of the assay: Inhibition of JAK3 at 1 uM.

Assay [8] in a line: Inhibition of PRKCB2 at 1 uM.
Assay [9] concerns the target Serine/threonine-protein kinase pim-2 (Homo sapiens) (UniProt Q9P1W9). Nature of the assay: Inhibition of PIM2 at 1 uM.
Assay [10] deals with Epidermal growth factor receptor (Homo sapiens) (UniProt P00533). Nature of the assay: Inhibition of EGFR at 1 uM.
For assay [11], the target named is Serine/threonine-protein kinase 26 (Homo sapiens) (UniProt Q9P289). Briefly: Inhibition of MST4 at 1 uM.

SMILES strings stand for the structures.

Chain of Calcium/calmodulin-dependent protein kinase type II subunit alpha (Homo sapiens) (Q9UQM7 whole entry): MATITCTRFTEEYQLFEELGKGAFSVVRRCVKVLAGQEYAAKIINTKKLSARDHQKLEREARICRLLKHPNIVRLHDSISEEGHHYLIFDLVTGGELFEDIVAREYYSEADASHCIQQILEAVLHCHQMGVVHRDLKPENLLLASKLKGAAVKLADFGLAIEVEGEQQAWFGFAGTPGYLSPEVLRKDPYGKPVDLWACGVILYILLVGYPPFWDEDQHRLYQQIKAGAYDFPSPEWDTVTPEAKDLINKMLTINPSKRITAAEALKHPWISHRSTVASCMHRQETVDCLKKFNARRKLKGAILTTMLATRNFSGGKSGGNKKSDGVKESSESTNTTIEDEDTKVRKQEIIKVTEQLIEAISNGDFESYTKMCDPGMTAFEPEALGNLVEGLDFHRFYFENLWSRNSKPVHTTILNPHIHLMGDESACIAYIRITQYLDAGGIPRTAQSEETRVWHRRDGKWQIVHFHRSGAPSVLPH
Chain of Tyrosine-protein kinase Lck (Homo sapiens) (P06239 2-509 limits assumed): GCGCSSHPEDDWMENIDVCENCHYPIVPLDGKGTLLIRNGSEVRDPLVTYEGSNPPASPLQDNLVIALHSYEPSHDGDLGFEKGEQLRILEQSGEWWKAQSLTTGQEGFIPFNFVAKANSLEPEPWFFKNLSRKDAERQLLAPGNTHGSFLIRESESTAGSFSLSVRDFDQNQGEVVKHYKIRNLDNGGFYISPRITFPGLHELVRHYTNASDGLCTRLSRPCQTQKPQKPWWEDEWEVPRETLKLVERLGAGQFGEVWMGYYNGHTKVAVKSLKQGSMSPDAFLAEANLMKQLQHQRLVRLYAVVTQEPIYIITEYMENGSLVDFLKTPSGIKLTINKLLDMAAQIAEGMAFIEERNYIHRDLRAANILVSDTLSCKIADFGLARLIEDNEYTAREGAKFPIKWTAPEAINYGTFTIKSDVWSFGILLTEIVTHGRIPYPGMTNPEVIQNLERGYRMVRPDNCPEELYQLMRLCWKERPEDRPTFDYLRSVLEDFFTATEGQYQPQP
Chain of Serine/threonine-protein kinase 26 (Homo sapiens) (Q9P289 2-416 limits assumed): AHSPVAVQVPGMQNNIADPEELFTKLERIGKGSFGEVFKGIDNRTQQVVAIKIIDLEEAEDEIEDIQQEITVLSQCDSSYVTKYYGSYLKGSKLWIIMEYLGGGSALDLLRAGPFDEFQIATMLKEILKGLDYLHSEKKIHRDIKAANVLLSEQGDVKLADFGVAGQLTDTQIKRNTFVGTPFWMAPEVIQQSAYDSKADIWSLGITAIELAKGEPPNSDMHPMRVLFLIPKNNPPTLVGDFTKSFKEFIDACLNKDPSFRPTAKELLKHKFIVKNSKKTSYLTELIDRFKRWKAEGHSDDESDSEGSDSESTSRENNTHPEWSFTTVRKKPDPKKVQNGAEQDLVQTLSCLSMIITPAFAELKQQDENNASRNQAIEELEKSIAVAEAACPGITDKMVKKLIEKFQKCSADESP
Chain of Epidermal growth factor receptor (Homo sapiens) (P00533 whole entry): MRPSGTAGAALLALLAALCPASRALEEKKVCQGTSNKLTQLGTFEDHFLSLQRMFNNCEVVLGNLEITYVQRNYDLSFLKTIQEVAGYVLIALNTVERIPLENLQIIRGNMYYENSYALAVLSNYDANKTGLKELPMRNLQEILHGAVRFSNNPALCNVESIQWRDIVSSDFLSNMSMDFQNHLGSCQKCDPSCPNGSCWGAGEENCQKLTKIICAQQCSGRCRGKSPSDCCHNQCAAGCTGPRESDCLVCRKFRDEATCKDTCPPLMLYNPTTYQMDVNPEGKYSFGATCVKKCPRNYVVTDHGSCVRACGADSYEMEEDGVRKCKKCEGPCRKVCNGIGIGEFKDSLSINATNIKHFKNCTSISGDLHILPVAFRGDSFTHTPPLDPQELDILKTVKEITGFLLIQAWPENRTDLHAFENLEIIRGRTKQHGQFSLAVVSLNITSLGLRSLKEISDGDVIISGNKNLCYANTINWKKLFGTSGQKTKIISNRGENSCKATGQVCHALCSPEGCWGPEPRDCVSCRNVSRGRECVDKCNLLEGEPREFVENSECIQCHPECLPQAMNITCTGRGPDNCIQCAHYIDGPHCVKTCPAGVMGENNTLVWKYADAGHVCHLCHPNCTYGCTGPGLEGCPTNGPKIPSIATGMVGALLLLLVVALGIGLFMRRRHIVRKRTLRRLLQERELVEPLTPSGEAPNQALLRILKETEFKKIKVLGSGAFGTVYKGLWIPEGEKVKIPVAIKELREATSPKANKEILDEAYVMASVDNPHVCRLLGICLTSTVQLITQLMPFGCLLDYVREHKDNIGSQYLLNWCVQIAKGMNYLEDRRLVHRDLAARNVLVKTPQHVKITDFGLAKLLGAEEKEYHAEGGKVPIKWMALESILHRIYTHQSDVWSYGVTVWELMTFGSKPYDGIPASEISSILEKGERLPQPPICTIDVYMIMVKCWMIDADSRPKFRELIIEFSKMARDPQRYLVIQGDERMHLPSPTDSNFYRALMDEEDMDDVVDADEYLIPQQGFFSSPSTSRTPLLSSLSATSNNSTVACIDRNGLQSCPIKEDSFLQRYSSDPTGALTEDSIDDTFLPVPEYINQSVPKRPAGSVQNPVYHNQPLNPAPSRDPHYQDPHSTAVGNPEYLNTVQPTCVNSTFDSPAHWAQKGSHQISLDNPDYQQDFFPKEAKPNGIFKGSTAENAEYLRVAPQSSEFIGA
Chain of Vascular endothelial growth factor receptor 2 (Homo sapiens) (P35968 whole entry): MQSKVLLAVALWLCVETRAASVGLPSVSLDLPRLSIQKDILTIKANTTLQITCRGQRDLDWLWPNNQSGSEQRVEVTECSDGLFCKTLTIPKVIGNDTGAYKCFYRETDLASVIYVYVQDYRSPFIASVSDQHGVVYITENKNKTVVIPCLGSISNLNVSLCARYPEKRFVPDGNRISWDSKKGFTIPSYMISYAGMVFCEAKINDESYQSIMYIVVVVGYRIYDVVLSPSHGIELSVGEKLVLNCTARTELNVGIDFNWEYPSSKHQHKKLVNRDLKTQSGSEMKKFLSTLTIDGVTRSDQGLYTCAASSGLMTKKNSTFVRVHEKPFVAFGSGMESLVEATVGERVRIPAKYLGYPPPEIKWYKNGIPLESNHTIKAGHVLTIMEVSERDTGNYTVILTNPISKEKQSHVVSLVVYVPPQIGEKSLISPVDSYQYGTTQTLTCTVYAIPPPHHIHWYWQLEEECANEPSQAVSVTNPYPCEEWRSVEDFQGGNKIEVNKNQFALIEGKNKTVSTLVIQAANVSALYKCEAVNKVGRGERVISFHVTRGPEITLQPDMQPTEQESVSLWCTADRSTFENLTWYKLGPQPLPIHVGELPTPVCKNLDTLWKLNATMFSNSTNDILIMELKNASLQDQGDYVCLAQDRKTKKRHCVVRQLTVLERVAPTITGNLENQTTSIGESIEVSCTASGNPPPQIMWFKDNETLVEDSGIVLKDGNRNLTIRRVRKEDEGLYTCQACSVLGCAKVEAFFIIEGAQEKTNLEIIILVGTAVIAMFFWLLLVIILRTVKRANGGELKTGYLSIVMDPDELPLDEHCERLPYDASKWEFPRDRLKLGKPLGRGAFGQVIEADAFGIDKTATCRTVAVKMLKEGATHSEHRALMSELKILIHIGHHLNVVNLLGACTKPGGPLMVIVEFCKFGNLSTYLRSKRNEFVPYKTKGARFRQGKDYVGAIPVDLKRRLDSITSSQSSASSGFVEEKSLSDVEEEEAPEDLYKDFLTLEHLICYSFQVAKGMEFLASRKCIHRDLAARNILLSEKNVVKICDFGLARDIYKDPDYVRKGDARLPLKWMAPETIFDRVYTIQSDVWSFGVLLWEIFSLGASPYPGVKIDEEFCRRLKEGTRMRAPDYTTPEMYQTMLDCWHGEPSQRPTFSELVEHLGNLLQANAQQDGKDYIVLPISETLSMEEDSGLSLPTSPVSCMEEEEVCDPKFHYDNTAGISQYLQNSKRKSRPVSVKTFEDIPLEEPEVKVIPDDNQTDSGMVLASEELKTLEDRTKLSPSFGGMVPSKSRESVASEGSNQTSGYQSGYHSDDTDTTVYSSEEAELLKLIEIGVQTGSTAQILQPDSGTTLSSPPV
Chain of Proto-oncogene tyrosine-protein kinase Src (Homo sapiens) (P12931 2-536 limits assumed): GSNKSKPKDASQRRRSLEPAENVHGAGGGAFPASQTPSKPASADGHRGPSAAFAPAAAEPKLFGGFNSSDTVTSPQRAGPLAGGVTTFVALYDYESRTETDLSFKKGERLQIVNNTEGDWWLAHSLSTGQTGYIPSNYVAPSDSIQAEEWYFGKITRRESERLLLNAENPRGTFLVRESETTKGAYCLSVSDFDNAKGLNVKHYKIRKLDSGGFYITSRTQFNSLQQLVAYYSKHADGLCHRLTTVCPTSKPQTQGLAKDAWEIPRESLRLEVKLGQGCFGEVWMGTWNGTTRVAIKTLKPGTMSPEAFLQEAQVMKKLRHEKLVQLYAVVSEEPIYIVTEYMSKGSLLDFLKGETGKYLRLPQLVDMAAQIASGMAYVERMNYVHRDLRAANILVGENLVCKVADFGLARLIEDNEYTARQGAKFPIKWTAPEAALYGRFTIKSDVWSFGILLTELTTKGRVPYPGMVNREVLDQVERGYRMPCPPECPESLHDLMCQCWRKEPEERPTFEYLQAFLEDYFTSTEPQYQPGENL
Chain of Serine/threonine-protein kinase pim-2 (Homo sapiens) (Q9P1W9 whole entry, looked up): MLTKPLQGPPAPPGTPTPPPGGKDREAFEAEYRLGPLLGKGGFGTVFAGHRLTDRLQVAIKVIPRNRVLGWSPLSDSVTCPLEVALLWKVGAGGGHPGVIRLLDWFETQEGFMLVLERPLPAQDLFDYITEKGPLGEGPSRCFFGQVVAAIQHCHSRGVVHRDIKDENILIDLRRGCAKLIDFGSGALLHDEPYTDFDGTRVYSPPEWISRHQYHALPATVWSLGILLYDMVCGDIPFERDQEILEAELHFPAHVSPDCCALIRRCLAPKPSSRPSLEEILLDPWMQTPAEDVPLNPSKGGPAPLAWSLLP

In general, IC50 refers to the concentration that inhibits the measured activity by half. Usually EC50 stands for the concentration at which the effect is half-maximal. A word on the inhibition: it is the drop in the measured response relative to a control, in per cent. Compound `CC(=O)N1CC[C@@H](Nc2cncc(C(=O)c3cn(C(C)C)c4ncnc(N)c34)n2)[C@H]1c1ccc(F)cc1` yielded a concentration for half-maximal inhibition (IC50) in assay [1] of 80 nM. Moreover, the concentration giving a half-maximal response (EC50) in the assay with NCI-H460 is 1900 nM. The inhibition in assay [2] was 73%; in assay [3], 51%; in assay [4] it was 61%; in [5], 21%; in assay [6], 22%; in [7] it was 6%. Moreover, the inhibition is 15% in assay [8], 7% in [9], 1% in assay [10] and 8% in [11].
For `CC(=O)N1CC[C@@H](Nc2cncc(C(=O)c3cn(C(C)C)c4ncnc(N)c34)n2)[C@H]1c1ccccc1`, the concentration for half-maximal inhibition (IC50) in assay [1] was determined as 300 nM. This compound returned a concentration giving a half-maximal response (EC50) in the assay on NCI-H460 of 1700 nM. In addition, the inhibition in assay [2] is 32%; in assay [3] it was 34%; in [4] it was 30%; in assay [5], 14%; in [6], 11%; in [7], -2%. The inhibition is 1% in assay [8], -2% in assay [9], -2% in assay [10] and -6% in assay [11].
As to `CC(C)n1cc(C(=O)c2cncc(N[C@@H]3CCN(C=O)[C@@H]3c3ccc(F)cc3)n2)c2c(N)ncnc21`, half-maximal inhibition in assay [1] (IC50) required 50 nM. The EC50 in the assay on NCI-H460 came out at 700 nM. In addition, the inhibition in assay [2] is 62%; in assay [3], 49%; in [4], 48%; in assay [5], 29%; in assay [6], 27%; in assay [7], 16%. In addition, the inhibition in assay [8] came to 14%; in [9], 9%; in assay [10] it was 7%; in assay [11], 4%.
